Experimental data: ChEMBL document CHEMBL1131094, “Classical/nonclassical hybrid cannabinoids: southern aliphatic chain-functionalized C-6beta methyl, ethyl, and propyl analogues” (J Med Chem, 1998)

Experiments:
Cannabinoid receptor 1 = Cannabinoid receptor 1 (Rattus norvegicus, UniProt P20272); test: Binding affinity to Cannabinoid receptor 1 from rat forebrain synaptosomal membranes was measured using [3H]CP-55940 as radioligand
Procedure, shortened: (§1)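 Filtration displacement assay: 40 µg membrane protein (rat forebrain synaptosomes for CB1, mouse spleen for CB2) incubated 1 h at 30 °C with 0.76 nM [3H]CP-55,940 and varied test concentrations. Nonspecific binding defined by 100 nM unlabeled CP-55,940. Specific binding normalized 0–100%, IC50 fitted with a four-variable equation (max 100, min 0), mean of ≥3 experiments in duplicate, then converted to Ki.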

Cannabinoid receptor 2 = Cannabinoid receptor 2 (Mus musculus, UniProt P47936); test: Binding affinity to Cannabinoid receptor 2 from mouse spleen was measured using [3H]CP-55940 as radioligand; assay type: tissue-based; procedure, shortened: as §1
Chain of Cannabinoid receptor 2 (P47936 whole entry): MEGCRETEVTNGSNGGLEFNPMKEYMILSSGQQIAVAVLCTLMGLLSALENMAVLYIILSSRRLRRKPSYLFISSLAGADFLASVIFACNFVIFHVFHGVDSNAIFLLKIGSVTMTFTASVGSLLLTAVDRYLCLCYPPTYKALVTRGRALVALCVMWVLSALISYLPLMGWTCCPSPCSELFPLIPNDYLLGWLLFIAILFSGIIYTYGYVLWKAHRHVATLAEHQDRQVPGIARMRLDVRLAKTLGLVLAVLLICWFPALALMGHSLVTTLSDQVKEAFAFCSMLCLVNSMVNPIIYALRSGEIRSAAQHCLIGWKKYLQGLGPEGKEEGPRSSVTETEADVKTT

Chain of Cannabinoid receptor 1 (P20272 whole entry): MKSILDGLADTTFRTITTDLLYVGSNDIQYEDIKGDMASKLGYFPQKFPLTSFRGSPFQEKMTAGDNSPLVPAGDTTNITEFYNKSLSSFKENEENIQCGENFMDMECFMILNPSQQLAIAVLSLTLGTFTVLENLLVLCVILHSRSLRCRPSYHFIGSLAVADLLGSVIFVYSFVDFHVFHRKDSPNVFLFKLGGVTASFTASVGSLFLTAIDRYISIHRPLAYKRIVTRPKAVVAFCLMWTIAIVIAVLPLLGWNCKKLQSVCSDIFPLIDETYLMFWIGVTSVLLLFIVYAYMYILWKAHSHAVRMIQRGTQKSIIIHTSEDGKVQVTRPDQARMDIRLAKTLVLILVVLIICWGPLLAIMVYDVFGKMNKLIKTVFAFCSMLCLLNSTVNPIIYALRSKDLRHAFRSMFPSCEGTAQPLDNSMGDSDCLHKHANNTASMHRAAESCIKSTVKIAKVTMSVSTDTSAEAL

Row | SMILES | Ki (Cannabinoid receptor 1) [nM] | Ki (Cannabinoid receptor 2) [nM]
1 | CCCCCCC(C)(C)c1cc(O)c2c(c1)O[C@@](C)(CCCI)[C@@H]1CC[C@@H](CO)C[C@@H]21 | 2.2 | 4.3
2 | CCCCCCC(C)(C)c1cc(O)c2c(c1)O[C@@](C)(CC)[C@@H]1CC[C@@H](CO)C[C@@H]21 | 11.1 | 21.5
3 | CCCCCCC(C)(C)c1cc(O)c2c(c1)O[C@@](C)(CCI)[C@@H]1CC[C@@H](CO)C[C@@H]21 | 40.7 | 9.7
4 | CCCCCCC(C)(C)c1cc(O)c2c(c1)O[C@@](C)(CCCO)[C@@H]1CC[C@@H](CO)C[C@@H]21 | 2.2 | 3.4
5 | CCCCCCC(C)(C)c1cc(O)c2c(c1)O[C@@](C)(CO)[C@@H]1CC[C@@H](CO)C[C@@H]21 | 1.9 | 1.4
6 | CCCCCCC(C)(C)c1cc(O)c2c(c1)OC(C)(C)[C@@H]1CC[C@@H](CO)C[C@@H]21 | 2.3 | 2.3
7 | CCCCCCC(C)(C)c1cc(O)c2c(c1)O[C@@](C)(CCC)[C@@H]1CC[C@@H](CO)C[C@@H]21 | 14.4 | 38.9
8 | CCCCCCC(C)(C)c1cc(O)c2c(c1)O[C@@](C)(CCO)[C@@H]1CC[C@@H](CO)C[C@@H]21 | 2.8 | 2.3
